Key:
FOSL1 [1] = test: Western blot, FOSL1 expression in intact cells; type: cell-based, human; settings: 10 PDAC cell lines, 12 hours
Aspc‐1 cells [2] = test: Transwell invasion assay; type: cell-based, human
Summary of the method: (§1)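 Inserts were precoated with polymerized collagen type I. Cells were seeded on the insert bottom in serum‑free medium with serial dilutions of test compound or vehicle, with 10% FBS medium in the lower chamber. After one day, cells were stained with calcein‑AM and optical sections taken at 10‑μm intervals. Invasion was scored as cells moving >20 μm into collagen; n = 3, mean with SD.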

Bxpc‐3 cells [3] = test: Transwell invasion assay; type: cell-based, human
Summary of the method: as §1

Aspc‐1 cells [4] = test: Annexin V/PI apoptosis assay; type: cell-based, human; settings: 24 hours
Summary of the method: (§2)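 Cells were treated with a range of concentrations for 24 hours, washed with PBS, then stained with annexin V‑FITC and propidium iodide for 15 minutes in the dark. […] Early (annexin V) and late (PI) apoptotic cells are reported as percentages, mean of n = 3 with SD.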

STAT3 [5] = test: Immunohistochemistry of xenograft tumor tissues; type: in vivo, NOD‐SCID mice; settings: Aspc‐1 and Bxpc‐3 models; LY‐1816 and dasatinib 40 mg/kg/d p.o., gemcitabine 80 mg/kg/wk; IHC
Summary of the method: (§3)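 Six-week-old female NOD-SCID mice received 5 × 10⁶ to 1 × 10⁷ cells s.c. in the right flank. Treatment began at about 200 mm³. Test compound (40 mg/kg/d) was given once daily by oral gavage in 25% PEG400 plus 5% DMSO in water. Tumors were resected at the end of dosing. Frozen sections were immunostained and imaged by light microscopy.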

Bxpc‐3 xenograft = test: Subcutaneous xenograft model; type: in vivo, NOD‐SCID mice; settings: Bxpc‐3 model; LY‐1816 20 or 40 mg/kg/d p.o.; dasatinib 40 mg/kg/d p.o.; gemcitabine 80 mg/kg once a week
Summary of the method: (§4)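 Female NOD‑SCID mice bearing s.c. right‑flank tumors (5 × 10⁶–1 × 10⁷ cells injected) were randomized at 100–200 mm³ (6–7 per group). They received test compound in 25% PEG400/5% DMSO/water by oral gavage once daily for 18 days, or vehicle. Tumors were measured by caliper every 3 days, with volume = length × width² × 0.5.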

STAT3 [6] = test: Western blot, STAT3 phosphorylation; type: cell-based, human; settings: Aspc‐1 and Bxpc‐3 cells, 12 hours
Summary of the method: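 Aspc-1 and Bxpc-3 cells were grown overnight in complete medium and treated with test compound for 12 h. Cells were lysed in RIPA buffer and protein was quantified. Lysates were run on SDS-PAGE and transferred to PVDF, then blocked 2 h in TBS-T with 5% non-fat milk. Blots were probed for pAKT Ser473, pERK Thr202/Tyr204, pSTAT3 Tyr705, the matching total proteins and β-actin. Detection was by enhanced chemiluminescence.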

Aspc‐1 xenograft = test: Subcutaneous xenograft model; type: in vivo, NOD‐SCID mice; settings: Aspc‐1 model; LY‐1816 20 or 40 mg/kg/d p.o.; dasatinib 40 mg/kg/d p.o.; gemcitabine 80 mg/kg once a week
Summary of the method: as §4

Bxpc‐3 cells [7] = test: Annexin V/PI apoptosis assay; type: cell-based, human; settings: 24 hours
Summary of the method: as §2

FOSL1 [8] = test: Immunohistochemistry of xenograft tumor tissues; type: in vivo, NOD‐SCID mice; settings: Aspc‐1 and Bxpc‐3 models; LY‐1816 and dasatinib 40 mg/kg/d p.o., gemcitabine 80 mg/kg/wk; IHC
Summary of the method: as §3

Src [9] = biological target: Src (Homo sapiens, UniProt P12931); type: cell-based; settings: 10 PDAC cell lines; 12 hours; western blot
Chain of Src (Homo sapiens, UniProt P12931) (P12931 whole entry): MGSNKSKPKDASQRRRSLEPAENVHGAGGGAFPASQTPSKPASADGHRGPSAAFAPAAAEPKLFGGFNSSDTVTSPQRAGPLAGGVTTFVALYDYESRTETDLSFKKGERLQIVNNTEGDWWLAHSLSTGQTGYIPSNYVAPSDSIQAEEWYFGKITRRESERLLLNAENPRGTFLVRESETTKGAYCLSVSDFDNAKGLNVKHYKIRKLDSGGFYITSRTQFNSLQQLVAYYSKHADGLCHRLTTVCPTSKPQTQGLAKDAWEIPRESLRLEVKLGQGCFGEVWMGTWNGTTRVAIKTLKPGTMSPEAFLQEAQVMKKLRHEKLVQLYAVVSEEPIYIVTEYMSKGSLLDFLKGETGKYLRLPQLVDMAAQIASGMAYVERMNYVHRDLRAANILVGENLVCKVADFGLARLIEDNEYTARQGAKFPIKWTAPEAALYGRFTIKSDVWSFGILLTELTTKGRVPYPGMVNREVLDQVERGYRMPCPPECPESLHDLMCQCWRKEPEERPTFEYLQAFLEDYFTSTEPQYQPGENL

Aspc‐1 cells [10] = test: Wound healing assay; type: cell-based, human; settings: 18 hours
Bxpc‐3 cells [11] = test: Wound healing assay; type: cell-based, human; settings: 18 hours
Src [12] = test: Immunohistochemistry of xenograft tumor tissues; type: in vivo, NOD‐SCID mice; settings: Aspc‐1 and Bxpc‐3 models; LY‐1816 and dasatinib 40 mg/kg/d p.o., gemcitabine 80 mg/kg/wk; IHC
cleaved caspase‐3 = test: Immunohistochemistry of xenograft tumor tissues; type: in vivo, NOD‐SCID mice; settings: xenograft models; LY‐1816 40 mg/kg/d p.o., gemcitabine 80 mg/kg/wk; IHC
Summary of the method: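 Aspc‑1 or Bxpc‑3 s.c. tumors in NOD‑SCID mice were dosed p.o. daily from about 200 mm³, with vehicle controls. At study end, tumors were resected. Frozen sections were immunostained and imaged by light microscopy, and cleaved caspase‑3‑positive cells were counted.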

Row | SMILES | FOSL1 expression (FOSL1 [1]) | cell invasion (Aspc‐1 cells [2]) | cell invasion (Bxpc‐3 cells [3]) | apoptosis (annexin V and PI‐positive populations) (Aspc‐1 cells [4]) | phosphorylation of STAT3 in tumor tissues (STAT3 [5]) | antitumor activity (Bxpc‐3 xenograft) | phosphorylation of STAT3 (STAT3 [6]) | antitumor activity (Aspc‐1 xenograft) | apoptosis (annexin V and PI‐positive populations) (Bxpc‐3 cells [7]) | expression of FOSL1 in tumor tissues (FOSL1 [8]) | phosphorylation of Src (Src [9]) | cell migration (Aspc‐1 cells [10]) | cell migration (Bxpc‐3 cells [11]) | phosphorylation of Src in tumor tissues (Src [12]) | cleaved caspase‐3 stain in tumor tissues (cleaved caspase‐3)
1 | Cc1nc(Nc2ncc(C(=O)Nc3c(C)cccc3Cl)s2)cc(N2CCN(CCO)CC2)n1 [dasatinib] | slight influence on FOSL1 expression | poor ability to block cell invasion | poor ability to block cell invasion | also could induce apoptosis | very weak or no influence on the phosphorylation of STAT3 or the expression of FOSL1 | also showed antitumor activities | very weak or no impact on the phosphorylation of STAT3 | also showed antitumor activities | also could induce apoptosis | very weak or no influence on the phosphorylation of STAT3 or the expression of FOSL1 | – | – | – | – | –
2 | Nc1ccn([C@@H]2O[C@H](CO)[C@@H](O)C2(F)F)c(=O)n1 [gemcitabine, reference compound] | little inhibitory effect against Src and FOSL1 expression | poor ability to block cell invasion | poor ability to block cell invasion | also could induce apoptosis | did not evidently inhibit the activities of Src or STAT3, nor FOSL1 expression | also showed antitumor activities | – | also showed antitumor activities | also could induce apoptosis | did not evidently inhibit the activities of Src or STAT3, nor FOSL1 expression | little inhibitory effect against Src and FOSL1 expression | very weak activity in blocking cell migration | very weak activity in blocking cell migration | did not evidently inhibit the activities of Src or STAT3, nor FOSL1 expression | increase in the number of cleaved caspase‐3‐positive cells

— publication PMC6447837 (Cancer Science, 2019)
